Results as given in ChEMBL document CHEMBL1799956, “Convergent synthesis and biological evaluation of 2-amino-4-(3',4',5'-trimethoxyphenyl)-5-aryl thiazoles as microtubule targeting agents” (J Med Chem, 2011).

Tests used:
[1] = system: A549; experiment: Antiproliferative activity against human A549 cells assessed as growth inhibition after 72 hrs by MTT assay; assay type: functional, cell-based; conditions: A549, 72 h
[2] = system: HeLa; experiment: Antiproliferative activity against human HeLa cells assessed as growth inhibition after 72 hrs by MTT assay; assay type: functional, cell-based
[3] = system: HL-60; experiment: Antiproliferative activity against human HL60 cells assessed as growth inhibition after 72 hrs by MTT assay; assay type: functional, cell-based; conditions: HL-60, 72 h
[4] = system: Jurkat; experiment: Antiproliferative activity against human Jurkat cells assessed as growth inhibition after 72 hrs by MTT assay; assay type: functional, cell-based
[5] = system: K562; experiment: Antiproliferative activity against human K562 cells assessed as growth inhibition after 72 hrs by MTT assay; assay type: functional, cell-based; conditions: K562, 72 h
[6] = system: MCF7; experiment: Antiproliferative activity against human MCF7 cells assessed as growth inhibition after 72 hrs by MTT assay; assay type: functional, cell-based; conditions: MCF7, 72 h
[7] = system: HT-29; experiment: Antiproliferative activity against human HT-29 cells assessed as growth inhibition after 72 hrs by MTT assay; assay type: functional, cell-based; conditions: HT-29, 72 h
[8] = system: LoVo; experiment: Antiproliferative activity against human LoVo cells assessed as growth inhibition after 72 hrs by MTT assay; assay type: functional, cell-based
[9] = system: LoVo; experiment: Antiproliferative activity against human doxorubicin-resistant LoVo cells overexpressing P-gp assessed as growth inhibition after 72 hrs by MTT assay; assay type: functional, cell-based
[10] = system: CCRF-CEM; experiment: Antiproliferative activity against human CEM cells assessed as growth inhibition after 72 hrs by MTT assay; assay type: functional, cell-based
[11] = Antiproliferative activity against human vinblastine-resistant CEM/VBL100 cells overexpressing P-gp assessed as growth inhibition after 72 hrs by MTT assay; assay type: functional, cell-based; conditions: CEM/VBL100, 72 h
[12] = Antiproliferative activity against human taxol-resistant A549-T12 cells assessed as growth inhibition after 72 hrs by MTT assay; assay type: functional, cell-based; conditions: A549, 72 h
[13] = Inhibition of bovine brain tubulin polymerization after 20 mins by turbidimetric analysis; design: species or system Bos taurus
Method in brief: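 Purified tubulin at 10 μM was used for the assembly (polymerization) inhibition assay. IC50 is the concentration inhibiting assembly.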

[14] = organism: Bos taurus; experiment: Displacement of [3H]colchicine from bovine brain tubulin at 5 uM
Method in brief: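 [3H]colchicine binding inhibition with tubulin at 1 μM, [3H]colchicine at 5 μM and test compound at 5 μM.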

[15] = system: LoVo; experiment: Fold resistance, ratio of IC50 for human doxorubicin-resistant LoVo cells overexpressing P-gp to IC50 for human LoVo cells; assay type: functional
Method in brief: (§1)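 Fold resistance taken as the ratio of IC50 in the resistant line to IC50 in the parental line, each IC50 from dose-response curves of at least three independent experiments.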

[16] = system: CCRF-CEM; experiment: Fold resistance, ratio of IC50 for human vinblastine-resistant CEM/VBL100 cells overexpressing P-gp to IC50 for human CEM cells; assay type: functional; method in brief: as §1
[17] = system: A549; experiment: Fold resistance, ratio of IC50 for human taxol-resistant A549-T12 cells to IC50 for human A549 cells; assay type: functional
[18] = organism: Bos taurus; experiment: Ratio of combretastatin A-4 IC50 to compound IC50 for bovine brain tubulin

| IC50 [1] [nM] | IC50 [2] [nM] | IC50 [3] [nM] | IC50 [4] [nM] | IC50 [5] [nM] | IC50 [6] [nM] | IC50 [7] [nM] | IC50 [8] [nM] | IC50 [10] [nM] | IC50 [13] [nM] | inhibition [14] [%] | Ratio IC50 [18] | Structure (SMILES) | IC50 [9] [nM] | IC50 [11] [nM] | IC50 [12] [nM] | Ratio IC50 [15] | Ratio IC50 [16] | Ratio IC50 [17] |
| --- | --- | --- | --- | --- | --- | --- | --- | --- | --- | --- | --- | --- | --- | --- | --- | --- | --- | --- |
| 11.2 | 0.91 | 0.27 | 0.06 | 8.8 | 14.1 | 15.6 | 2 | 1.4 | 890 | 87 | – | CCOc1ccc(-c2sc(N)nc2-c2cc(OC)c(OC)c(OC)c2)cc1Cl | 1.7 | 0.7 | 8.5 | 0.9 | 0.5 | 0.8 |
| 3.8 | 1.6 | 2.7 | 3.3 | 22.1 | 51.2 | 23.9 | – | – | 740 | 94 | – | COc1cc(-c2nc(N)sc2-c2ccc3ccccc3c2)cc(OC)c1OC | – | – | – | – | – | – |
| 1800 | 249 | 301 | 319 | 829 | 1170 | 432 | – | – | – | – | – | COc1ccc(-c2sc(N)nc2-c2cc(OC)c(OC)c(OC)c2)cc1OC | – | – | – | – | – | – |
| 238 | 1 | 1.1 | 4.1 | 49.7 | 117 | 54.1 | – | – | 1100 | 73 | – | CCc1ccc(-c2sc(N)nc2-c2cc(OC)c(OC)c(OC)c2)cc1 | – | – | – | – | – | – |
| 7.2 | – | – | – | – | – | – | – | – | – | – | – | CC(=O)O[C@H]1C(=O)[C@@]2(C)[C@H]([C@H](OC(=O)c3ccccc3)[C@]3(O)C[C@H](OC(=O)[C@H](O)[C@@H](NC(=O)c4ccccc4)c4ccccc4)C(C)=C1C3(C)C)[C@]1(OC(C)=O)CO[C@@H]1C[C@@H]2O [PACLITAXEL] | – | – | 75.2 | – | – | 10.4 |
| – | – | – | – | – | – | – | 120 | – | – | – | – | COc1cccc2c1C(=O)c1c(O)c3c(c(O)c1C2=O)C[C@@](O)(C(=O)CO)C[C@@H]3O[C@H]1C[C@H](N)[C@H](O)[C@H](C)O1 [DOXORUBICIN] | – | – | – | 109.6 | – | – |
| 357 | 3.2 | 5.1 | 8.5 | 7.6 | 0.4 | 221 | – | – | 4000 | 25 | – | COc1cc(-c2nc(N)sc2-c2ccc(C(F)(F)F)cc2)cc(OC)c1OC | – | – | – | – | – | – |
| 42.8 | 0.73 | 3.9 | 3.9 | 58.7 | 280 | 12.4 | – | – | 440 | 88 | 3 | COc1cc(-c2nc(N)sc2-c2ccc(C)cc2)cc(OC)c1OC | – | – | – | – | – | – |
| 2370 | 209 | 118 | 48.4 | 728 | 476 | 239 | – | – | – | – | – | COc1cccc(-c2sc(N)nc2-c2cc(OC)c(OC)c(OC)c2)c1 | – | – | – | – | – | – |
| 305 | 2.6 | 4 | 21.5 | 67.6 | 58.7 | 24 | – | – | 1100 | 72 | – | COc1ccc(-c2sc(N)nc2-c2cc(OC)c(OC)c(OC)c2)cc1C | – | – | – | – | – | – |
| 16 | 2.8 | 0.9 | 0.6 | 19.6 | 47 | 19.1 | – | – | 2000 | 86 | – | COc1cc(-c2nc(N)sc2-c2cc3ccccc3s2)cc(OC)c1OC | – | – | – | – | – | – |
| 3.1 | 2 | 6.1 | 7.3 | 6 | 18.6 | 5.7 | – | – | 1200 | 81 | – | COc1ccc(-c2sc(N)nc2-c2cc(OC)c(OC)c(OC)c2)cc1F | – | – | – | – | – | – |
| 6320 | 3860 | 8660 | 4690 | 9030 | > 10000 | > 10000 | – | – | – | – | – | COc1cc(-c2nc(N)sc2-c2cccc3ccccc23)cc(OC)c1OC | – | – | – | – | – | – |
| 9600 | 3090 | 3640 | 3830 | 8500 | > 10000 | 7920 | – | – | – | – | – | COc1cc(-c2nc(N)sc2-c2ccccc2)cc(OC)c1OC | – | – | – | – | – | – |
| – | – | – | – | – | – | – | – | 4.1 | – | – | – | CC[C@]1(O)C[C@@H]2CN(CCc3c([nH]c4ccccc34)[C@@](C(=O)OC)(c3cc4c(cc3OC)N(C)[C@H]3[C@@](O)(C(=O)OC)[C@H](OC(C)=O)[C@]5(CC)C=CCN6CC[C@]43[C@@H]65)C2)C1 [VINBLASTINE] | – | 230 | – | – | 56.1 | – |

| Structure (SMILES) | IC50 [1] [nM] | IC50 [2] [nM] | IC50 [3] [nM] | IC50 [4] [nM] | IC50 [5] [nM] | IC50 [6] [nM] | IC50 [7] [nM] | IC50 [8] [nM] | IC50 [10] [nM] | IC50 [13] [nM] | inhibition [14] [%] | Ratio IC50 [18] | IC50 [9] [nM] | IC50 [11] [nM] | IC50 [12] [nM] | Ratio IC50 [15] | Ratio IC50 [16] | Ratio IC50 [17] |
| --- | --- | --- | --- | --- | --- | --- | --- | --- | --- | --- | --- | --- | --- | --- | --- | --- | --- | --- |
| COc1ccc(-c2sc(N)nc2-c2cc(OC)c(OC)c(OC)c2)cc1 | 20.2 | 2.3 | 3.2 | 2.1 | 5.1 | 60.9 | 11.7 | 3.1 | 7.7 | 1100 | 79 | – | 0.8 | 1.2 | 11.4 | 0.25 | 0.1 | 0.6 |
| COc1ccc(-c2sc(N)nc2-c2cc(OC)c(OC)c(OC)c2)cc1Cl | 37.7 | 1.6 | 2.8 | 2.9 | 36.1 | 27.3 | 12.8 | – | – | 880 | 77 | – | – | – | – | – | – | – |
